From ChEMBL document CHEMBL1153955, “Indolylarylsulfones bearing natural and unnatural amino acids. Discovery of potent inhibitors of HIV-1 non-nucleoside wild type and resistant mutant strains reverse transcriptase and coxsackie B4 virus” (J Med Chem, 2009)
pEC50, pIC50: −log10 of the molar value.

Assays:
Influenza A virus H3N2 [1] = assay: Antiviral activity against influenza H3N2 virus in MDCK cells assessed as reduction of virus-induced cytopathicity by visual cytopathic effect scoring method; assay type: functional, organism-based
[2] = test system: Respiratory syncytial virus; assay: Antiviral activity against RSV Long in human HeLa cells assessed as protection against virus-induced cytopathicity; assay type: functional, organism-based
Outline: (§1)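 Confluent cell monolayers inoculated with 100 CCID₅₀ virus. After 1-2 h adsorption, residual virus removed and cultures incubated with varying compound concentrations. Cytopathicity scored once it reached completion in untreated infected controls. EC₅₀ = dose reducing virus-induced cytopathogenicity by 50%.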

Coxsackievirus B4 [3] = assay: Antiviral activity against Coxsackievirus B4 in african green monkey Vero cells assessed as protection against virus-induced cytopathicity; assay type: functional, organism-based; settings: Enterovirus B; outline: as §1
Human respirovirus 3 = assay: Antiviral activity against Parainfluenza virus type 3 in african green monkey Vero cells assessed as protection against virus-induced cytopathicity; assay type: functional, organism-based; settings: Human respirovirus 3, Vero; outline: as §1
Influenza A virus [4] = assay: Antiviral activity against influenza H1N1 virus in MDCK cells assessed as reduction of virus-induced cytopathicity by visual cytopathic effect scoring method; assay type: functional, organism-based
[5] = test system: Human immunodeficiency virus 1; assay: Antiviral activity against HIV1 with reverse transcriptase L100I mutation in human CEM cells assessed as protection against virus-induced cytopathicity; assay type: functional, organism-based; settings: Human immunodeficiency virus 1, CCRF-CEM
Outline: (§2)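 CEM cells (~3 × 10⁵ cells/mL) were infected with ~100 CCID₅₀ virus per mL and seeded with serial compound dilutions. After 4 days at 37 °C, syncytium (giant cell) formation was scored microscopically. EC₅₀ is the concentration giving 50% protection against virus cytopathicity.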

[6] = test system: Human immunodeficiency virus 1; assay: Antiviral activity against HIV1 3B in human CEM cells assessed as protection against virus-induced cytopathicity after 4 days; assay type: functional, organism-based; settings: Human immunodeficiency virus 1, 3B, CCRF-CEM, 96 h
Outline: (§3)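 CEM cells (~3 × 10⁵ cells/mL) infected with ~100 CCID₅₀ per mL of HIV-1 (IIIB) or HIV-2 (ROD), then seeded into wells containing compound dilutions. After 4 days at 37 °C, syncytium (giant cell) formation was examined microscopically. EC₅₀ = concentration protecting CEM cells from HIV cytopathicity by 50%.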

Influenza A virus H3N2 [7] = assay: Antiviral activity against influenza H3N2 virus in MDCK cells assessed as reduction of virus-induced cytopathicity by MTS method; assay type: functional, organism-based
[8] = test system: Human immunodeficiency virus 1; assay: Antiviral activity against HIV1 with reverse transcriptase Y181C mutation in human CEM cells assessed as protection against virus-induced cytopathicity; assay type: functional, organism-based; settings: Human immunodeficiency virus 1, CCRF-CEM; outline: as §2
[9] = test system: Vesicular stomatitis virus; assay: Antiviral activity against VSV in human HeLa cells assessed as protection against virus-induced cytopathicity; assay type: functional, organism-based
Sindbis virus = assay: Antiviral activity against Sindbis virus in african green monkey Vero cells assessed as protection against virus-induced cytopathicity; assay type: functional, organism-based; outline: as §1
[10] = Cytotoxicity against feline CRFK cells by MTS assay; assay type: cell-based, Felis catus; settings: cat
Human alphaherpesvirus 1 [11] = assay: Antiviral activity against HSV1 KOS in human HEL cells assessed as protection against virus-induced cytopathicity; assay type: functional, organism-based; settings: Human alphaherpesvirus 1, KOS
Vaccinia virus = assay: Antiviral activity against Vaccinia virus Lederle in human HEL cells assessed as protection against virus-induced cytopathicity; assay type: functional, organism-based; settings: Orthopoxvirus vaccinia
Influenza A virus [12] = assay: Antiviral activity against influenza H1N1 virus in MDCK cells assessed as reduction of virus-induced cytopathicity by MTS method; assay type: functional, organism-based; settings: Influenza A virus, H1N1, MDCK
L1210 = assay: Antiproliferative activity against mouse L1210 cells after 2 days; assay type: cell-based; settings: L1210, 48 h
Outline: (§4)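 Cells seeded at 5 × 10⁴ to 7.5 × 10⁴ cells/200 µL with or without serial compound dilutions; incubated at 37 °C for 2 days (L1210) or 3 days (Molt4/C8, CEM). Cell numbers counted with a Coulter counter. CC₅₀ = concentration reducing proliferation by 50% versus untreated controls, read from plots of cell number (% of control) against concentration. Means of at least two independent experiments.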

Influenza B virus [13] = assay: Antiviral activity against influenza B virus in MDCK cells assessed as reduction of virus-induced cytopathicity by visual cytopathic effect scoring method; assay type: functional, organism-based
[14] = target: Human immunodeficiency virus type 1 reverse transcriptase (Human immunodeficiency virus 1, UniProt Q72547, L100I); assay: Inhibition of HIV1 reverse transcriptase p66/p51 L100I mutant; settings: read-out: IC50
Outline: (§5)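 Substrate was 0.5 µg poly(rA)/oligo(dT) 10:1 (0.3 µM 3′-OH ends) with 10 µM [³H]dTTP, at 37 °C. Acid-precipitable radioactivity was counted on GF/C filters after TCA washes.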

Influenza B virus [15] = assay: Antiviral activity against influenza B virus in MDCK cells assessed as reduction of virus-induced cytopathicity by MTS method; assay type: functional, organism-based
Coxsackievirus B4 [16] = assay: Antiviral activity against Coxsackievirus B4 in human HeLa cells assessed as protection against virus-induced cytopathicity; assay type: functional, organism-based; settings: Enterovirus B; outline: as §1
Human alphaherpesvirus 2 = assay: Antiviral activity against HSV2 G in human HEL cells assessed as protection against virus-induced cytopathicity; assay type: functional, organism-based; settings: Human alphaherpesvirus 2, strain G; outline: as §1
[17] = Antiproliferative activity against human Molt4/C8 cells after 3 days; assay type: cell-based; settings: MOLT-4, 72 h; outline: as §4
[18] = test system: Human immunodeficiency virus 1; assay: Antiviral activity against HIV1 with reverse transcriptase K103N mutation in human CEM cells assessed as protection against virus-induced cytopathicity; assay type: functional, organism-based; settings: Human immunodeficiency virus 1, CCRF-CEM; outline: as §2
[19] = Cytotoxicity against human HEL cells assessed as drug level causing microscopically detectable alteration of normal cell morphology after 3 days; assay type: cell-based
[20] = test system: Human immunodeficiency virus 1; assay: Antiviral activity against HIV1 with reverse transcriptase Y188L mutation in human CEM cells assessed as protection against virus-induced cytopathicity; assay type: functional, organism-based; settings: Human immunodeficiency virus 1, CCRF-CEM; outline: as §2
Felid alphaherpesvirus 1 = assay: Antiviral activity against Feline herpesvirus in feline […] cells assessed as inhibition of virus-induced cytopathicity; assay type: functional, organism-based
Feline coronavirus = assay: Antiviral activity against Feline coronavirus in feline […] cells assessed as inhibition of virus-induced cytopathicity; assay type: functional, organism-based; settings: Alphacoronavirus 1
CCRF-CEM = assay: Antiproliferative activity against human CEM cells after 3 days; assay type: cell-based; settings: 72 h; outline: as §4
[21] = target: Human immunodeficiency virus type 1 reverse transcriptase (Human immunodeficiency virus 1, UniProt Q72547); assay: Inhibition of HIV1 reverse transcriptase p66/p51; settings: read-out: IC50
[22] = target: Human immunodeficiency virus type 1 reverse transcriptase (Human immunodeficiency virus 1, UniProt Q72547, Y181I); assay: Inhibition of HIV1 reverse transcriptase p66/p51 Y181I mutant; settings: read-out: IC50; outline: as §5
[23] = Cytotoxicity against human HeLa cells assessed as drug level causing microscopically detectable alteration of normal cell morphology after 3 days; assay type: cell-based
Outline: (§6)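 Serial compound dilutions added to confluent HeLa or Vero monolayers. MCC = minimum concentration causing microscopically detectable alteration of cell morphology after 3 days of incubation.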

[24] = Cytotoxicity against MDCK cells by MTS assay; assay type: cell-based, Canis lupus familiaris; settings: dog
[25] = test system: Mammalian orthoreovirus 1; assay: Antiviral activity against Reovirus 1 in african green monkey Vero cells assessed as protection against virus-induced cytopathicity; assay type: functional, organism-based; settings: Mammalian orthoreovirus 1, Vero; outline: as §1
Human alphaherpesvirus 1 [26] = assay: Antiviral activity against thymidine kinase deficient and acyclovir resistant HSV1 KOS in human HEL cells assessed as protection against virus-induced cytopathicity; assay type: functional, organism-based; settings: Human alphaherpesvirus 1, KOS
[27] = test system: Human immunodeficiency virus 2; assay: Antiviral activity against HIV2 ROD in human CEM cells assessed as protection against virus-induced cytopathicity after 4 days; assay type: functional, organism-based; settings: Human immunodeficiency virus 2, ROD, CCRF-CEM, 96 h; outline: as §3
[28] = test system: Vesicular stomatitis virus; assay: Antiviral activity against VSV in human HEL cells assessed as protection against virus-induced cytopathicity; assay type: functional, organism-based
[29] = Cytotoxicity against MDCK cells assessed as drug level causing microscopically detectable alteration of normal cell morphology; assay type: cell-based, Canis lupus familiaris; settings: dog
[30] = Cytotoxicity against african green monkey Vero cells assessed as drug level causing microscopically detectable alteration of normal cell morphology after 3 days; assay type: cell-based; settings: chlorocebus sabaeus; outline: as §6
[31] = test system: Human immunodeficiency virus 1; assay: Antiviral activity against HIV1 with reverse transcriptase Y181I mutation in human CEM cells assessed as protection against virus-induced cytopathicity; assay type: functional, organism-based; settings: Human immunodeficiency virus 1, CCRF-CEM; outline: as §2
Punta Toro virus = assay: Antiviral activity against Punta Toro virus in african green monkey Vero cells assessed as protection against virus-induced cytopathicity; assay type: functional, organism-based; outline: as §1
[32] = target: Human immunodeficiency virus type 1 reverse transcriptase (Human immunodeficiency virus 1, UniProt Q72547, K103N); assay: Inhibition of HIV1 reverse transcriptase p66/p51 K103N mutant; settings: read-out: IC50; outline: as §5

SMILES: Cc1cc(C)cc(S(=O)(=O)c2c(C(=O)NC(C)C(N)=O)[nH]c3ccc(Cl)cc23)c1 (configuration not stated)
- pEC50 (Influenza A virus H3N2 [1]): < 5.40
- pEC50 [2]: < 4.00
- pEC50 (Coxsackievirus B4 [3]): < 4.70
- pEC50 (Human respirovirus 3): < 4.70
- pEC50 (Influenza A virus [4]): < 5.40
- pIC50 [5]: 8.05
- pEC50 [6]: 8.80
- pEC50 (Influenza A virus H3N2 [7]): < 5.40
- pIC50 [8]: 7.02
- pEC50 [9]: < 4.00
- pEC50 (Sindbis virus): < 4.70
- CC50 [10]: 39.3 µM
- pEC50 (Human alphaherpesvirus 1 [11]): < 4.00
- pEC50 (Vaccinia virus): < 4.00
- pEC50 (Influenza A virus [12]): < 5.40
- pIC50 (L1210): 4.92
- pEC50 (Influenza B virus [13]): < 5.40
- pIC50 [14]: 6.95
- pEC50 (Influenza B virus [15]): < 5.40
- pEC50 (Coxsackievirus B4 [16]): 5.22
- pEC50 (Human alphaherpesvirus 2): < 4.00
- pIC50 [17]: 5.42
- pIC50 [18]: 7.85
- MCC at 72 h [19]: > 100 µM
- pIC50 [20]: 6.18
- pEC50 (Felid alphaherpesvirus 1): < 4.70
- pEC50 (Feline coronavirus): < 4.70
- pIC50 (CCRF-CEM): 4.96
- pIC50 [21]: 7.70
- pIC50 [22]: 5.60
- MCC at 72 h [23]: 100 µM
- CC50 [24]: 16 µM
- pEC50 [25]: < 4.70
- pEC50 (Human alphaherpesvirus 1 [26]): < 4.00
- pEC50 [27]: < 5.00
- pEC50 [28]: < 4.00
- MCC [29]: 20 µM
- MCC at 72 h [30]: 100 µM
- pIC50 [31]: < 6.00
- pEC50 (Punta Toro virus): < 4.70
- pIC50 [32]: 6.72

SMILES: Cc1cc(C)cc(S(=O)(=O)c2c(C(=O)NCCC(N)=O)[nH]c3ccc(Cl)cc23)c1
- pEC50 (Influenza A virus H3N2 [1]): < 5.40
- pEC50 [2]: < 5.40
- pEC50 (Coxsackievirus B4 [3]): 4.92
- pEC50 (Human respirovirus 3): < 4.70
- pEC50 (Influenza A virus [4]): < 5.40
- pIC50 [5]: 8.15
- pEC50 [6]: 9.00
- pEC50 (Influenza A virus H3N2 [7]): < 5.40
- pIC50 [8]: 7.11
- pEC50 [9]: < 5.40
- pEC50 (Sindbis virus): < 4.70
- CC50 [10]: 1.7 µM
- pEC50 (Human alphaherpesvirus 1 [11]): < 5.40
- pEC50 (Vaccinia virus): < 5.40
- pEC50 (Influenza A virus [12]): < 5.40
- pIC50 (L1210): 4.59
- pEC50 (Influenza B virus [13]): < 5.40
- pIC50 [14]: 6.84
- pEC50 (Influenza B virus [15]): < 5.40
- pEC50 (Coxsackievirus B4 [16]): < 5.40
- pEC50 (Human alphaherpesvirus 2): < 5.40
- pIC50 [17]: 5.05
- pIC50 [18]: 7.72
- MCC at 72 h [19]: 20 µM
- pIC50 [20]: ≤ 6.00
- pEC50 (Felid alphaherpesvirus 1): < 5.40
- pEC50 (Feline coronavirus): < 5.40
- pIC50 (CCRF-CEM): 4.80
- pIC50 [21]: 7.57
- pIC50 [22]: 5.30
- MCC at 72 h [23]: 20 µM
- CC50 [24]: 9.7 µM
- pEC50 [25]: < 4.70
- pEC50 (Human alphaherpesvirus 1 [26]): < 5.40
- pEC50 [27]: < 5.00
- pEC50 [28]: < 5.40
- MCC [29]: 20 µM
- MCC at 72 h [30]: 100 µM
- pIC50 [31]: < 6.00
- pEC50 (Punta Toro virus): < 4.70
- pIC50 [32]: 6.45
